Assay results from ChEMBL document CHEMBL1687738, “Effect of Candida glabrata FKS1 and FKS2 mutations on echinocandin sensitivity and kinetics of 1,3-beta-D-glucan synthase: implication for the existing susceptibility breakpoint” (Antimicrob Agents Chemother, 2009).
Values after ≈ are worked out from the molar mass of the structure shown. Starred links: 1 amine or outer side, 2 acyl side, 3 side chain; linkers in the order of their positions; H or OH if unused. Positions of bridges follow the written chain, without caps; N, C: chain ends. Non-standard residues stand in square brackets, D forms with d. Residues, ends and D or L forms follow the SMILES beside them. *: point of attachment. hTyr(3S-OH,4S-OH,3'-OSO3H) = N[C@H](C(=O)O)[C@H](O)[C@@H](O)c1ccc(O)c(OS(=O)(=O)O)c1; Orn(4R-OH,5R-OH) = O=C([C@H](C[C@@H](O)[C@@H](O)N[*:3])N[*:1])[*:2]; Pro(3S-OH,4S-Me) = C[C@H]1CN[C@H](C(=O)O)[C@H]1O; X1 = CCCCCOc1ccc(-c2cc(-c3ccc(C(=O)*)cc3)no2)cc1; Gln(3R-OH) = NC(=O)C[C@@H](O)[C@H](N)C(=O)O; Hyp = O=C(O)[C@@H]1C[C@@H](O)CN1

How the values were obtained:
[1] = target: 1,3-beta-glucan synthase component FKS1 (Candida glabrata, UniProt E2GKZ4, D632E); assay: Inhibition of Candida glabrata isolate 3169 1,3-beta-D-glucan synthase Fks1p D632E mutant/wild type Fks2p; design: species or system Nakaseomyces glabratus
Chain of 1,3-beta-glucan synthase component FKS1 (Candida glabrata, UniProt E2GKZ4, D632E) (E2GKZ4 entry or part of it D632E): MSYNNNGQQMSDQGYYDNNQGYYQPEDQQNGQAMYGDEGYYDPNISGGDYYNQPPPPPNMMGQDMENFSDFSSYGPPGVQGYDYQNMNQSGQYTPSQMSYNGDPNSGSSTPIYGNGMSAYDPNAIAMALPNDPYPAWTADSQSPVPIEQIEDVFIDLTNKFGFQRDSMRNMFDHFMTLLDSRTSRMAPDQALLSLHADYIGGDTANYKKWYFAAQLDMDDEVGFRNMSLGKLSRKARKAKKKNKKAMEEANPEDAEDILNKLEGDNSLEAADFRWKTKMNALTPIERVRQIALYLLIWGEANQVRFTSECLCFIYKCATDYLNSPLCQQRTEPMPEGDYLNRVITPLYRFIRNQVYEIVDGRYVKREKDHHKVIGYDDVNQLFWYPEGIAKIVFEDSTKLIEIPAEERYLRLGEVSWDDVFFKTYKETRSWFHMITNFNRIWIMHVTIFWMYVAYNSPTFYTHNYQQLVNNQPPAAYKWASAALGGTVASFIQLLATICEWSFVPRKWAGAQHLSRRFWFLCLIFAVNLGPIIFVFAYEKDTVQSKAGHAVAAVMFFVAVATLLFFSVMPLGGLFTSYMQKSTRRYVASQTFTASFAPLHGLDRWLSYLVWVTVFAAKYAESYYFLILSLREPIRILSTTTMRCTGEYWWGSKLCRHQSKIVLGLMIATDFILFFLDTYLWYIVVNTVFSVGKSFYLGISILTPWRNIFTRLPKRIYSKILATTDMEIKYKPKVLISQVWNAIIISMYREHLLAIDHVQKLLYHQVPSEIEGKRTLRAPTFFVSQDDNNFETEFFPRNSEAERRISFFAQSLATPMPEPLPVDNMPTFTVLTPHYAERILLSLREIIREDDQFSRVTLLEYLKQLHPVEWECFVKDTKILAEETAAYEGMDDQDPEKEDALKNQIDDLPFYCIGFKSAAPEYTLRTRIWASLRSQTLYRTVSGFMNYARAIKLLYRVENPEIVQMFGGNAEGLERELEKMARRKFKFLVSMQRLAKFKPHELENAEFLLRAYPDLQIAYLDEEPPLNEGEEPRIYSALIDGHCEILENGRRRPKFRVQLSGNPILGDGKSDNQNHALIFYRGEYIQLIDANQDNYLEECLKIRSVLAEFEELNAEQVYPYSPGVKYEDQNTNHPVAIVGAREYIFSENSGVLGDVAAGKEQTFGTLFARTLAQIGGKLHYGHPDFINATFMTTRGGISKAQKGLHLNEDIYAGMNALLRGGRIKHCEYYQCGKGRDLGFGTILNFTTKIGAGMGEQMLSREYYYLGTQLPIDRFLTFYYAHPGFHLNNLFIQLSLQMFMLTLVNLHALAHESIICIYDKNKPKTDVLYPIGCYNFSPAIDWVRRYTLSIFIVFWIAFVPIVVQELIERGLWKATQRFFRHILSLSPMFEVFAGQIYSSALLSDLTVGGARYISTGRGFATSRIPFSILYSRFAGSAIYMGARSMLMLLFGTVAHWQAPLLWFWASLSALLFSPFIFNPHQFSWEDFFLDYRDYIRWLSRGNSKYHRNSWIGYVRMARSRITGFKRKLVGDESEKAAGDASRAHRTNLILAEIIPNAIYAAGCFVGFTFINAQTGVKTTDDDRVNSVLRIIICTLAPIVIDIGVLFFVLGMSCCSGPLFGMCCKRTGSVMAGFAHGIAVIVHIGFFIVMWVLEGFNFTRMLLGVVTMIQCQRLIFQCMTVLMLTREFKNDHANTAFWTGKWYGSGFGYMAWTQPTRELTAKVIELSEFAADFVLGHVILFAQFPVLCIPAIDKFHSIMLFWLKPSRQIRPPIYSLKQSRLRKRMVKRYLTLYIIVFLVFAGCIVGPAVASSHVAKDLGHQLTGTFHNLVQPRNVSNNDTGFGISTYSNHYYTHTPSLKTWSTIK
In short: (§1)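 Cells grown in YPD broth at 35°C with vigorous shaking to early stationary phase. Membrane protein extracted and glucan synthase partially purified by product entrapment. Filtration polymerization assay measured [3H]glucose incorporation into product, started by adding enzyme. Echinocandin serial dilutions spanned 0.01–10,000 ng/ml, with 1% DMSO controls for anidulafungin. IC50 from variable-slope sigmoidal fit.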

Nakaseomyces glabratus [2] = assay: Antifungal activity against Candida glabrata isolate 42997 expressing Fks1p F625S mutant and wild type Fks2p by CLSI method in presence of 50% human serum; format: functional
In short: (§2)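 Broth microdilution MIC per CLSI M27-A3 in RPMI 1640 supplemented with 50% serum. Caspofungin and micafungin stocks in sterile water; anidulafungin stock in 100% DMSO; stocks kept at −86°C.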

Nakaseomyces glabratus [3] = assay: Antifungal activity against Candida glabrata isolate 42971 expressing Fks1p D632Y mutant and Fks2p R1377STOP mutant by CLSI method; format: functional
In short: (§3)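 Broth microdilution MIC per CLSI M27-A3 in RPMI 1640 medium without serum. Caspofungin and micafungin stocks in sterile water; anidulafungin stock in 100% DMSO; stocks kept at −86°C.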

Nakaseomyces glabratus [4] = assay: Antifungal activity against Candida glabrata ATCC 90030 expressing wild type Fks1p and Fks2p by CLSI method; format: functional
In short: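 Broth microdilution MIC per CLSI M27-A3 in RPMI 1640 medium, also run in RPMI 1640 with 50% serum. Wild-type control strain. Caspofungin and micafungin dissolved in sterile distilled water and anidulafungin in 100% DMSO; stock solutions stored at −86°C. Geometric means used to compare MICs.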

Nakaseomyces glabratus [5] = assay: Antifungal activity against Candida glabrata isolate 31498 expressing wild type Fks1p and Fks2p F659 deletion mutant by CLSI method in presence of 50% human serum; format: functional; in short: as §2
Nakaseomyces glabratus [6] = assay: Antifungal activity against Candida glabrata isolate 31498 expressing wild type Fks1p and Fks2p F659 deletion mutant by CLSI method; format: functional; in short: as §3
Nakaseomyces glabratus [7] = assay: Antifungal activity against Candida glabrata isolate 42997 expressing Fks1p F625S mutant and wild type Fks2p by CLSI method; format: functional; in short: as §3
Nakaseomyces glabratus [8] = assay: Antifungal activity against Candida glabrata isolate 42031 expressing wild type Fks1p and Fks2p D666E mutant by CLSI method in presence of 50% human serum; format: functional; in short: as §2
1,3-beta-glucan synthase [9] = target: 1,3-beta-glucan synthase (Candida glabrata, UniProt F5BCZ9, P667T); assay: Inhibition of Candida glabrata isolate 51916 1,3-beta-D-glucan synthase wild type Fks1p/Fks2p P667T mutant; design: species or system Nakaseomyces glabratus; in short: as §1
Nakaseomyces glabratus [10] = assay: Antifungal activity against Candida glabrata isolate 3169 expressing Fks1p D632E mutant and wild type Fks2p by CLSI method in presence of 50% human serum; format: functional; in short: as §2
[11] = Inhibition of Candida glabrata isolate 218 wild type 1,3-beta-D-glucan synthase; design: species or system Nakaseomyces glabratus; in short: as §1
Nakaseomyces glabratus [12] = assay: Antifungal activity against Candida glabrata isolate 41400 expressing wild type Fks1p and Fks2p D666G mutant by CLSI method; format: functional; in short: as §3
1,3-beta-glucan synthase [13] = target: 1,3-beta-glucan synthase (Candida glabrata, UniProt F5BCZ9, D666E); assay: Inhibition of Candida glabrata isolate 42031 1,3-beta-D-glucan synthase wild type Fks1p/Fks2p D666E mutant; design: species or system Nakaseomyces glabratus; in short: as §1
Nakaseomyces glabratus [14] = assay: Antifungal activity against Candida glabrata isolate 218 expressing wild type Fks1p and Fks2p by CLSI method in presence of 50% human serum; format: functional; in short: as §2
Nakaseomyces glabratus [15] = assay: Antifungal activity against Candida glabrata isolate 234 expressing wild type Fks1p and Fks2p F659V mutant by CLSI method in presence of 50% human serum; format: functional; in short: as §2
1,3-beta-glucan synthase [16] = target: 1,3-beta-glucan synthase (Candida glabrata, UniProt F5BCZ9, F659V); assay: Inhibition of Candida glabrata isolate 234 1,3-beta-D-glucan synthase wild type Fks1p/Fks2p F659V mutant; design: species or system Nakaseomyces glabratus; in short: as §1
Nakaseomyces glabratus [17] = assay: Antifungal activity against Candida glabrata isolate 41026 expressing wild type Fks1p and Fks2p F659S mutant by CLSI method in presence of 50% human serum; format: functional; in short: as §2
[18] = Inhibition of Candida glabrata isolate 3168 wild type 1,3-beta-D-glucan synthase; design: species or system Nakaseomyces glabratus; in short: as §1
Nakaseomyces glabratus [19] = assay: Antifungal activity against Candida glabrata isolate 3169 expressing Fks1p D632E mutant and wild type Fks2p by CLSI method; format: functional; in short: as §3
Nakaseomyces glabratus [20] = assay: Antifungal activity against Candida glabrata isolate 3830 expressing wild type Fks1p and Fks2p S663P mutant by CLSI method in presence of 50% human serum; format: functional; in short: as §2
Nakaseomyces glabratus [21] = assay: Antifungal activity against Candida glabrata isolate 21900 expressing Fks1p D632G mutant and wild type Fks2p by CLSI method in presence of 50% human serum; format: functional; in short: as §2
Nakaseomyces glabratus [22] = assay: Antifungal activity against Candida glabrata isolate 5416 expressing wild type Fks1p and Fks2p W1375L mutant by CLSI method; format: functional; in short: as §3
Nakaseomyces glabratus [23] = assay: Antifungal activity against Candida glabrata isolate 42971 expressing Fks1p D632Y mutant and Fks2p R1377STOP mutant by CLSI method in presence of 50% human serum; format: functional; in short: as §2
Nakaseomyces glabratus [24] = assay: Antifungal activity against Candida glabrata isolate 41026 expressing wild type Fks1p and Fks2p F659S mutant by CLSI method; format: functional; in short: as §3
Nakaseomyces glabratus [25] = assay: Antifungal activity against Candida glabrata isolate 218 expressing wild type Fks1p and Fks2p by CLSI method; format: functional; in short: as §3
1,3-beta-glucan synthase [26] = target: 1,3-beta-glucan synthase (Candida glabrata, UniProt F5BCZ9, D666G); assay: Inhibition of Candida glabrata isolate 41400 1,3-beta-D-glucan synthase wild type Fks1p/Fks2p D666G mutant; design: species or system Nakaseomyces glabratus; in short: as §1
Nakaseomyces glabratus [27] = assay: Ratio of IC50 for Candida glabrata wild type 1,3-beta-glucan synthase to IC50 for Candida glabrata 1,3-beta-glucan synthase mutant
Nakaseomyces glabratus [28] = assay: Antifungal activity against Candida glabrata isolate 5416 expressing wild type Fks1p and Fks2p W1375L mutant by CLSI method in presence of 50% human serum; format: functional; in short: as §2
1,3-beta-glucan synthase [29] = target: 1,3-beta-glucan synthase (Candida glabrata, UniProt F5BCZ9, W1375L); assay: Inhibition of Candida glabrata isolate 5416 1,3-beta-D-glucan synthase wild type Fks1p/Fks2p W1375L mutant; design: species or system Nakaseomyces glabratus; in short: as §1
Nakaseomyces glabratus [30] = assay: Antifungal activity against Candida glabrata isolate 42031 expressing wild type Fks1p and Fks2p D666E mutant by CLSI method; format: functional; in short: as §3
Nakaseomyces glabratus [31] = assay: Antifungal activity against Candida glabrata isolate 41400 expressing wild type Fks1p and Fks2p D666G mutant by CLSI method in presence of 50% human serum; format: functional; in short: as §2
[32] = Inhibition of Candida glabrata isolate 31498 1,3-beta-D-glucan synthase wild type Fks1p/Fks2p F659 deletion mutant; design: species or system Nakaseomyces glabratus; in short: as §1
Nakaseomyces glabratus [33] = assay: Antifungal activity against Candida glabrata isolate 51916 expressing wild type Fks1p and Fks2p P667T mutant by CLSI method; format: functional; in short: as §3
[34] = target: 1,3-beta-glucan synthase component FKS1 (Candida glabrata, UniProt E2GKZ4, D632G); assay: Inhibition of Candida glabrata isolate 21900 1,3-beta-D-glucan synthase Fks1p D632G mutant/wild type Fks2p; design: species or system Nakaseomyces glabratus; in short: as §1
Chain of 1,3-beta-glucan synthase component FKS1 (Candida glabrata, UniProt E2GKZ4, D632G) (E2GKZ4 entry or part of it D632G): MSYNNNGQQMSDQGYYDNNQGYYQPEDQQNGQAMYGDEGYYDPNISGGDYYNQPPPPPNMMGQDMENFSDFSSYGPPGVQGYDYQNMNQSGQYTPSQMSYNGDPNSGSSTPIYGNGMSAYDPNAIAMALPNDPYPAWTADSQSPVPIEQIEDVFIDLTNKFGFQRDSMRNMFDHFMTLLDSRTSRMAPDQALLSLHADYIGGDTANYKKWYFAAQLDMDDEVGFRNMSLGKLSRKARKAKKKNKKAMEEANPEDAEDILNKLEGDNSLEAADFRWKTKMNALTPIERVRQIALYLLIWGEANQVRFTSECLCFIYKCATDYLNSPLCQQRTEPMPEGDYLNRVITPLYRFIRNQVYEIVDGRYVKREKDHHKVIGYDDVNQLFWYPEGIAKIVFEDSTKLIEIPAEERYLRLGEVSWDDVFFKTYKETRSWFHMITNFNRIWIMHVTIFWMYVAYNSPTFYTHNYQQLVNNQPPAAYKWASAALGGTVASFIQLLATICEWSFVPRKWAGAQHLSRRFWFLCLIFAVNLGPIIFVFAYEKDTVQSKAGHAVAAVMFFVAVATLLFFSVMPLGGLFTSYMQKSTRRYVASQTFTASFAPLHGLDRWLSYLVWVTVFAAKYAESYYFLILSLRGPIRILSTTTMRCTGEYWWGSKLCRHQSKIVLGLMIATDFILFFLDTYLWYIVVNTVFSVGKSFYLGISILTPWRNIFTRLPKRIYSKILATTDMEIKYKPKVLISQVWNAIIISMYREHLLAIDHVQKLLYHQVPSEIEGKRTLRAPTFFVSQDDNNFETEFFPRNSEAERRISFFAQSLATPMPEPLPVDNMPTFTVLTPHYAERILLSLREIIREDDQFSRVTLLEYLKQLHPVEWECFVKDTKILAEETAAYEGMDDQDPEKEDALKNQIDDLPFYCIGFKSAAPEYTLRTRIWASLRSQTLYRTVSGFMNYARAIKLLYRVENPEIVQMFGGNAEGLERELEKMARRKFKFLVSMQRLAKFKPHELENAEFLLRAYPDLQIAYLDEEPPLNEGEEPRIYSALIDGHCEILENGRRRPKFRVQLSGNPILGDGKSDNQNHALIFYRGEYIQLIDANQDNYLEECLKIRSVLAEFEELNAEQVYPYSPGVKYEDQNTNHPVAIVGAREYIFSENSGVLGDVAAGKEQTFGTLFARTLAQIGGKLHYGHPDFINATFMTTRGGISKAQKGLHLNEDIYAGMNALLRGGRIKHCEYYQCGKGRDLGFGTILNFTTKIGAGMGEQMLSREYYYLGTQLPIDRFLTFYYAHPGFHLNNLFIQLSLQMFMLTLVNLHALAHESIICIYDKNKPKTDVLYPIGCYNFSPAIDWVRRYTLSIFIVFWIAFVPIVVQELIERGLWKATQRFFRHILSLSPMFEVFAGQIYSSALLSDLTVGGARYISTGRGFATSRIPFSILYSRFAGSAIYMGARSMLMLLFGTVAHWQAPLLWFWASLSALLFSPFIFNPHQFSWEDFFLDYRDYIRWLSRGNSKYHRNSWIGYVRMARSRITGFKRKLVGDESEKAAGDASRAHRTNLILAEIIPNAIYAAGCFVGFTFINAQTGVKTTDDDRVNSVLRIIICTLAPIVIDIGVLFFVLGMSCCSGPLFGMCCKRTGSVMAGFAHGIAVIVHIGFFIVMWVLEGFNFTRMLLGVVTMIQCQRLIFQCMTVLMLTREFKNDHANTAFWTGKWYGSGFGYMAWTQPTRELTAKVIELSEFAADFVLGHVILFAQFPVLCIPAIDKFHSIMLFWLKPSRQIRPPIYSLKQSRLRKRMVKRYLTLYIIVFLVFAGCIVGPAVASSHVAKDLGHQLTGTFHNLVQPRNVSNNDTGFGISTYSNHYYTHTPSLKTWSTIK

Row | Compound | IC50 [1] [nM] | MIC (Nakaseomyces glabratus [2]) [µg/mL] | MIC (Nakaseomyces glabratus [3]) [µg/mL] | MIC (Nakaseomyces glabratus [4]) [µg/mL] | MIC (Nakaseomyces glabratus [5]) [µg/mL] | MIC (Nakaseomyces glabratus [6]) [µg/mL] | MIC (Nakaseomyces glabratus [7]) [µg/mL] | MIC (Nakaseomyces glabratus [8]) [µg/mL] | IC50 (1,3-beta-glucan synthase [9]) [nM] | MIC (Nakaseomyces glabratus [10]) [µg/mL] | IC50 [11] [µg/mL] | MIC (Nakaseomyces glabratus [12]) [µg/mL] | IC50 (1,3-beta-glucan synthase [13]) [nM] | MIC (Nakaseomyces glabratus [14]) [µg/mL] | MIC (Nakaseomyces glabratus [15]) [µg/mL] | IC50 (1,3-beta-glucan synthase [16]) [nM] | MIC (Nakaseomyces glabratus [17]) [µg/mL] | IC50 [18] [µg/mL] | MIC (Nakaseomyces glabratus [19]) [µg/mL] | MIC (Nakaseomyces glabratus [20]) [µg/mL] | further results
1 | CC[C@H](C)C[C@H](C)CCCCCCCCC(=O)N[C@H]1C[C@@H](O)[C@@H](NCCN)NC(=O)[C@@H]2[C@@H](O)CCN2C(=O)[C@H]([C@H](O)CCN)NC(=O)[C@H]([C@H](O)[C@@H](O)c2ccc(O)cc2)NC(=O)[C@@H]2C[C@@H](O)CN2C(=O)[C@H]([C@@H](C)O)NC1=O [CASPOFUNGIN] | 772 | 8 | 8 (≈ 7.32 µM) | 0.06 (≈ 0.0549 µM) | 8 | 2 (≈ 1.83 µM) | 8 (≈ 7.32 µM) | 8 | 152 | 8 | 0.00311 (≈ 0.00284 µM) | 4 (≈ 3.66 µM) | 236 | 0.25 | 8 | 105 | 16 | 0.00179 (≈ 0.00164 µM) | 2.52 (≈ 2.3 µM) | 16 | MIC (Nakaseomyces glabratus [21]): 16 µg/mL; MIC (Nakaseomyces glabratus [22]): 4 µg/mL (≈ 3.66 µM); MIC (Nakaseomyces glabratus [23]): 8 µg/mL; MIC (Nakaseomyces glabratus [24]): 16 µg/mL (≈ 14.6 µM); MIC (Nakaseomyces glabratus [25]): 0.12 µg/mL (≈ 0.11 µM); IC50 (1,3-beta-glucan synthase [26]): 463 nM; Ratio IC50 (Nakaseomyces glabratus [27]): 267; MIC (Nakaseomyces glabratus [28]): 8 µg/mL; IC50 (1,3-beta-glucan synthase [29]): 556 nM; MIC (Nakaseomyces glabratus [30]): 4 µg/mL (≈ 3.66 µM); MIC (Nakaseomyces glabratus [31]): 8 µg/mL; IC50 [32]: 0.1172 µg/mL (≈ 0.107 µM); MIC (Nakaseomyces glabratus [33]): 2 µg/mL (≈ 1.83 µM); IC50 [34]: 692 nM
2 | CCCCCOc1ccc(-c2cc(-c3ccc(C(=O)N[C@H]4C[C@@H](O)[C@@H](O)NC(=O)[C@@H]5[C@@H](O)[C@@H](C)CN5C(=O)[C@H]([C@H](O)CC(N)=O)NC(=O)[C@H]([C@H](O)[C@@H](O)c5ccc(O)c(OS(=O)(=O)O)c5)NC(=O)[C@@H]5C[C@@H](O)CN5C(=O)[C@H]([C@@H](C)O)NC4=O)cc3)no2)cc1 [MICAFUNGIN] (X1-[Orn(4R-OH,5R-OH)]T[Hyp][hTyr(3S-OH,4S-OH,3'-OSO3H)][Gln(3R-OH)][Pro(3S-OH,4S-Me)]; lactam 1-C) | 350 | 4 | 1 (≈ 0.787 µM) | 0.03 (≈ 0.0236 µM) | 8 | 4 (≈ 3.15 µM) | 0.5 (≈ 0.394 µM) | 4 | 87.3 | 8 | 0.00056 (≈ 0.000441 µM) | 0.12 (≈ 0.0945 µM) | 69.8 | 1 | 8 | 89.3 | 16 | 0.00129 (≈ 0.00102 µM) | 2.52 (≈ 1.98 µM) | 8 | MIC (Nakaseomyces glabratus [21]): 8 µg/mL; MIC (Nakaseomyces glabratus [22]): 0.25 µg/mL (≈ 0.197 µM); MIC (Nakaseomyces glabratus [23]): 8 µg/mL; MIC (Nakaseomyces glabratus [24]): 4 µg/mL (≈ 3.15 µM); MIC (Nakaseomyces glabratus [25]): 0.12 µg/mL (≈ 0.0945 µM); IC50 (1,3-beta-glucan synthase [26]): 79.2 nM; Ratio IC50 (Nakaseomyces glabratus [27]): 60; MIC (Nakaseomyces glabratus [28]): 2 µg/mL; IC50 (1,3-beta-glucan synthase [29]): 39.9 nM; MIC (Nakaseomyces glabratus [30]): 0.25 µg/mL (≈ 0.197 µM); MIC (Nakaseomyces glabratus [31]): 4 µg/mL; IC50 [32]: 0.1235 µg/mL (≈ 0.0972 µM); MIC (Nakaseomyces glabratus [33]): 0.4 µg/mL (≈ 0.315 µM); IC50 [34]: 270 nM
